In ChEMBL document CHEMBL1139794, “Anti-AIDS agents 66: syntheses and anti-HIV activity of phenolic and aza 3',4'-di-O-(-)-camphanoyl-(+)-cis-khellactone (DCK) derivatives” (Bioorg Med Chem, 2007):

How the values were obtained:
[1] = Metabolic stability in human liver microsomes assessed as half life at 1 uM; type: ADME, Microsome
In short: (§1)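 Compound in 100 mM sodium phosphate, pH 7.4, with 0.1 mg/mL human liver microsomes and 5 mM MgCl2. Preincubated 10 min at 37 °C, then started with NADPH (15 mM stock). Run in duplicate, with NADPH-free controls. Sampled at 0–60 min and quenched in ice-cold acetonitrile with internal standard. Quantified by HPLC-UV; % remaining relative to 0 min gave t1/2, and scaled Clint in L/min/kg.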

Liver microsomes = assay: Intrinsic clearance in human liver microsomes at 1 uM; type: ADME, Microsome; in short: as §1
[2] = system: Human immunodeficiency virus 1; assay: Antiviral activity against HIV1 3B replication in H9 cells; type: functional, organism-based; settings: Human immunodeficiency virus 1, 3B
H9 = assay: Reduction in cell viability of human H9 cells; type: cell-based
[3] = Therapeutic index, ratio of IC50 for human H9 cells to EC50 for HIV1 3B; type: cell-based; settings: read-out: Ratio IC50/EC50

Compound	half-life at 1 µM [1]	clearance (Liver microsomes)	EC50 [2]	IC50 (H9)	selectivity ratio [3]
Cc1cc(=O)oc2c3c(ccc12)NC(C)(C)[C@H](OC(=O)C12CCC(C)(C(=O)O1)C2(C)C)[C@@H]3OC(=O)C12CCC(C)(C(=O)O1)C2(C)C (some centres undefined)	9.6 min	700 mL/min/kg	0.77 µM	> 32 µM	> 42
Cc1cn([C@H]2C[C@H](N=[N+]=[N-])[C@@H](CO)O2)c(=O)[nH]c1=O [ZIDOVUDINE]			0.05 µM	1900 µM	38000
Cc1c(O)c2ccc3c(c2oc1=O)[C@@H](OC(=O)C12CCC(C)(C(=O)O1)C2(C)C)[C@@H](OC(=O)C12CCC(C)(C(=O)O1)C2(C)C)C(C)(C)O3 (some centres undefined)	3.5 min	2000 mL/min/kg	2.1 µM	31 µM	15
Cc1cc(=O)oc2c3c(c(O)cc12)OC(C)(C)[C@H](OC(=O)C12CCC(C)(C(=O)O1)C2(C)C)[C@@H]3OC(=O)C12CCC(C)(C(=O)O1)C2(C)C (some centres undefined)	3.1 min	2300 mL/min/kg	1.5 µM	> 38 µM	> 25
Cc1cc2c(c3oc(=O)cc(O)c13)[C@@H](OC(=O)C13CCC(C)(C(=O)O1)C3(C)C)[C@@H](OC(=O)C13CCC(C)(C(=O)O1)C3(C)C)C(C)(C)O2 (some centres undefined)			1.2 µM	14 µM	12
CC1(C)Oc2ccc3c(O)cc(=O)oc3c2[C@@H](OC(=O)C23CCC(C)(C(=O)O2)C3(C)C)[C@H]1OC(=O)C12CCC(C)(C(=O)O1)C2(C)C (some centres undefined)			15 µM	> 40 µM	> 3
Cc1cc(=O)oc2c3c(ccc12)OC(C)(C)[C@H](OC(=O)C12CCC(C)(C(=O)O1)C2(C)C)[C@@H]3OC(=O)C12CCC(C)(C(=O)O1)C2(C)C (some centres undefined)	3.4 min	2000 mL/min/kg	0.02 µM	> 10 µM	> 500
